Test results: ChEMBL document CHEMBL4138196, “Discovery and structure-activity relationship of novel 4-hydroxy-thiazolidine-2-thione derivatives as tumor cell specific pyruvate kinase M2 activators” (Eur J Med Chem, 2018)

Key:
[1] = test system: HCT-116; assay: Cell cycle arrest in human HCT116 cells assessed as accumulation at S phase at 5 uM after 8 to 12 hrs by propidium iodide staining-based flow cytometric method (reference value: 43.38%); assay type: functional
Outline: (§1)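 HCT116 cells were exposed to DMSO or compound at 1.25, 2.5 or 5 μM; exposure is given as 8 h in the text and 12 h in the methods. Cells were harvested, washed twice in PBS and fixed in ice-cold ethanol at -4°C overnight. They were stained with propidium iodide (50 μg/mL) containing 0.1% RNase for 15 min in the dark at room temperature. Phase distribution was read by flow cytometry.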

[2] = test system: HCT-116; assay: Cell cycle arrest in human HCT116 cells assessed as accumulation at G2/M phase at 2.5 uM after 8 to 12 hrs by propidium iodide staining-based flow cytometric method (reference value: 21.28%); assay type: functional; outline: as §1
[3] = test system: HCT-116; assay: Cell cycle arrest in human HCT116 cells assessed as accumulation at G2/M phase at 1.25 uM after 8 to 12 hrs by propidium iodide staining-based flow cytometric method (reference value: 21.28%); assay type: functional; outline: as §1
[4] = test system: HeLa; assay: Antiproliferative activity against human HeLa cells after 48 hrs by MTS assay; assay type: functional, cell-based
Outline: (§2)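 Cells grown in RPMI 1640 with 9% FBS at 37°C, 5% CO2. 3000-10000 cells/well were left to attach 12 h, then given compound at five concentrations, or DMSO as vehicle control, for 48 h. MTS was added for 3 h at 37°C and absorbance read at 490 nm. IC50 (50% growth inhibition) was taken from triplicate dose-response curves.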

[5] = test system: HCT-116; assay: Cell cycle arrest in human HCT116 cells assessed as accumulation at S phase at 2.5 uM after 8 to 12 hrs by propidium iodide staining-based flow cytometric method (reference value: 43.38%); assay type: functional; outline: as §1
[6] = test system: HCT-116; assay: Antiproliferative activity against human HCT116 cells after 48 hrs by MTS assay; assay type: functional, cell-based; conditions: HCT-116, 48 h; outline: as §2
[7] = test system: HCT-116; assay: Cell cycle arrest in human HCT116 cells assessed as accumulation at G1 phase at 2.5 uM after 8 to 12 hrs by propidium iodide staining-based flow cytometric method (reference value: 40%); assay type: functional; outline: as §1
[8] = test system: HCT-116; assay: Cell cycle arrest in human HCT116 cells assessed as accumulation at G2/M phase after 8 to 12 hrs by propidium iodide staining-based flow cytometric method; assay type: functional; outline: as §1
[9] = test system: NCI-H1299; assay: Antiproliferative activity against human H1299 cells after 48 hrs by MTS assay; assay type: functional, cell-based; conditions: NCI-H1299, 48 h; outline: as §2
[10] = test system: PC-3; assay: Antiproliferative activity against human PC3 cells after 48 hrs by MTS assay; assay type: functional, cell-based; conditions: PC-3, 48 h; outline: as §2
[11] = Antiproliferative activity against HELF after 48 hrs by MTS assay; parameters: species or system Homo sapiens; outline: as §2
[12] = test system: HCT-116; assay: Cell cycle arrest in human HCT116 cells assessed as accumulation at G1 phase at 5 uM after 8 to 12 hrs by propidium iodide staining-based flow cytometric method (reference value: 40%); assay type: functional; outline: as §1
[13] = test system: HCT-116; assay: Cell cycle arrest in human HCT116 cells assessed as accumulation at G1 phase at 1.25 uM after 8 to 12 hrs by propidium iodide staining-based flow cytometric method (reference value: 40%); assay type: functional; outline: as §1
[14] = target: Pyruvate kinase PKM (Homo sapiens, UniProt P14618); assay: Activation of N-terminal His -tagged human PKM2 expressed in Escherichia coli BL21 using PEP as substrate measured at 30 secs intervals for between 3 and 6 mins by fluorescent pyruvate kinase-lactate dehydrogenase coupled assay
Pyruvate kinase PKM, sequence (P14618 whole entry): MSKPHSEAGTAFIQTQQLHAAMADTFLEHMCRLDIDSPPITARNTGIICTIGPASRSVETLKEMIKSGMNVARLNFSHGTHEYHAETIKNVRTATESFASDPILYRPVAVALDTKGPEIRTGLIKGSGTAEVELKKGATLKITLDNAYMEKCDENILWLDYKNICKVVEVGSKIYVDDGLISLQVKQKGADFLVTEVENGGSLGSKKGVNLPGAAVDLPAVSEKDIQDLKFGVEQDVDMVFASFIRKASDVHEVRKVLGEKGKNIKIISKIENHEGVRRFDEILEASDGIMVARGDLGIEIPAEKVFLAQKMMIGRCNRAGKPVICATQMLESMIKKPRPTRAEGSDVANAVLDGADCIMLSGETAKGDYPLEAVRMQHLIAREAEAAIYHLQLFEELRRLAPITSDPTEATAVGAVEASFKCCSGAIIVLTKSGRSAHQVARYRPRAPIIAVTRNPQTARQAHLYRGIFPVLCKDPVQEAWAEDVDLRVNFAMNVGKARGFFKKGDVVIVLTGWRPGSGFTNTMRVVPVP

[15] = test system: HCT-116; assay: Cell cycle arrest in human HCT116 cells assessed as accumulation at G2/M phase at 5 uM after 8 to 12 hrs by propidium iodide staining-based flow cytometric method (reference value: 21.28%); assay type: functional; outline: as §1
[16] = test system: HCT-116; assay: Cell cycle arrest in human HCT116 cells assessed as accumulation at S phase at 1.25 uM after 8 to 12 hrs by propidium iodide staining-based flow cytometric method (reference value: 43.38%); assay type: functional; outline: as §1

| SMILES | Activity [1] | Activity [2] | Activity [3] | IC50 [4] | Activity [5] | IC50 [6] | Activity [7] | Activity [8] | IC50 [9] | IC50 [10] | IC50 [11] | Activity [12] | Activity [13] | AC50 [14] | Activity [15] | Activity [16] |
| --- | --- | --- | --- | --- | --- | --- | --- | --- | --- | --- | --- | --- | --- | --- | --- | --- |
| O=S(=O)(Nc1ccc(C2(O)CSC(=S)N2Cc2cccnc2)cc1)c1ccc2c(c1)OCCO2 (stereo not given) | 27.65% | 56.76% | 48.86% | 460 nM | 23.99% | 810 nM | 17.35% | Dose-dependent effect | 690 nM | 660 nM | 11800 nM | 11.58% | 20.37% | 3140 nM | 63.21% | 30.52% |
| O=S(=O)(Nc1ccc(C2(O)CSC(=S)N2Cc2cccnc2)cc1)c1ccc2ccccc2c1 (stereo not given) |  |  |  | 460 nM |  | 1650 nM |  |  | 810 nM | 1520 nM | 8050 nM |  |  | > 20000 nM |  |  |
| O=S(=O)(Nc1ccc(C2(O)CSC(=S)N2Cc2ccncc2)cc1)c1ccc2c(c1)OCCO2 (stereo not given) |  |  |  | 470 nM |  | 660 nM |  |  | 750 nM | 700 nM | 8310 nM |  |  | > 20000 nM |  |  |
| COc1ncccc1CN1C(=S)SCC1(O)c1ccc(NS(=O)(=O)c2ccc3c(c2)OCCO3)cc1 (stereo not given) |  |  |  | 410 nM |  | 740 nM |  |  | 830 nM | 1130 nM | 10400 nM |  |  | > 20000 nM |  |  |
| O=S(=O)(Nc1ccc(C2(O)CSC(=S)N2Cc2ccc3nccn3c2)cc1)c1ccc2c(c1)OCCO2 (stereo not given) |  |  |  | 450 nM |  | 770 nM |  |  | 790 nM | 1330 nM | 4910 nM |  |  | 7070 nM |  |  |
